Shown are actives, neighbours in structure and some others; about 1.4% of the full set was active somewhere.
NR2E3 ag-1 = NR2E3 agonists in two-hybrid cells, primary screen, cell-based, luminescence, CHO-S, Gal4-NCOR/VP16-NR2E3; Photoreceptor-specific nuclear receptor (Homo sapiens), Q9Y5X4; luciferase; inhibition of corepressor binding, % at 3.98 µM; 360,000 tested, 0.35% active; AID 602229, 2012;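 active = inhibition above the mean of all tested compounds plus 3 SD, cut at about 70% in these data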;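 note: higher means lower luciferase signal from less NR2E3 corepressor binding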
NR2E3 ag-2 = inhibitors of NR2E3-RetCOR corepressor binding, primary screen, NR2E3 agonist project, biochemical, TR-FRET, GST-NR2E3, biotin-RetCOR | Photoreceptor-specific nuclear receptor (Homo sapiens), Q9Y5X4 | AID 2300, 2010 | inhibition of corepressor binding, % at 4.78 µM | 320,000 tested, 0.12% active | 1536-well;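 active = percent inhibition above the cutoff of mean plus 3 SD of all tested compounds, set per screening campaign, cut at about 20% in these data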
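Test system: GST-NR2E3 and biotin-RetCOR proteins | Quantity: 1.35 nM GST-tagged NR2E3 final | Medium: Tris pH 7.5 | Also added: 7 nM biotin-RetCOR | Dosing: Compound at 4.8 µM, single dose | Timing: 5 h at 4 °C | Detection: Time-resolved FRET | Read-out basis: Percent inhibition | Benchmarks: Biotin wells as high control, 0.6% DMSO wells as low control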
NR1D1 modulator = modulators of Rev-erb alpha DNA binding, primary screen, biochemical, FITC-DNA, fluorescence polarization, uHTS; Nuclear receptor subfamily 1 group D member 1 (Homo sapiens), P20393; Rev-erbα–FITC-DNA binding, 90 min; activity, % at 10 µM; 370,000 tested, 0.79% active; AID 1259318, 2017;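 active = activity above about 14%, limit read from the data; passing the limit was not always enough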
Target sequence (P20393 whole entry, looked up): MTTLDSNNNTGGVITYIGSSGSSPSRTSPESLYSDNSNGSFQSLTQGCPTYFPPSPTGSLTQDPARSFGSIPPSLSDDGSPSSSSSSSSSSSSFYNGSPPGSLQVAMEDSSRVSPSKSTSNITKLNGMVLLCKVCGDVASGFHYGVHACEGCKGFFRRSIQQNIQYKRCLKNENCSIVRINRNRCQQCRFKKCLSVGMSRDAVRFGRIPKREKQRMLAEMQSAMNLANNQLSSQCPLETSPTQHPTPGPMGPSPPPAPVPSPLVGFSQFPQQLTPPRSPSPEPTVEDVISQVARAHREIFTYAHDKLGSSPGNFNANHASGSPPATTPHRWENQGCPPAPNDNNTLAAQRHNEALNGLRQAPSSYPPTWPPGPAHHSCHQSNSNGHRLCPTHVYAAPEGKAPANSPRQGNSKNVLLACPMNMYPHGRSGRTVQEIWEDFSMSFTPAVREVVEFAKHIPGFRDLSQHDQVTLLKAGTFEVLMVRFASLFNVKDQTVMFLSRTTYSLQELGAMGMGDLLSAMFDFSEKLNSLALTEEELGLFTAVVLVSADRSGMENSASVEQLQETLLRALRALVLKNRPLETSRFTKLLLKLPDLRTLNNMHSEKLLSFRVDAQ
PG9 Ab binder = binders of HIV-1 gp120 antibody PG9, primary screen, biochemical, TR-FRET | inhibition, % at 6.7 µM | TR-FRET gp120-PG9 antibody binding | 360,000 tested, 0.43% active | HIV-1 gp120 / PG9 antibody interaction; in the data active = inhibition above about 8.5%
NR2E3 ag conf = NR2E3 agonist confirmation in cells, cell-based, luminescence, CHO-S two-hybrid. shares compounds with NR2E3 ag-1. CHO-S mammalian two-hybrid NR2E3-NCOR, luciferase luminescence. inhibition, % at 3.98 µM. 2,300 tested, 51% active;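 active = average inhibition above a cutoff equal to the mean inhibition of all tested compounds plus one SD, cut at about 70% in these data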
VP16 counter = GAL4-VP16 reporter modulators, confirmation, counter-screen for NR2E3 agonist project, cell-based, luminescence, CHO-S, high throughput; shares compounds with NR2E3 ag-1; CHO-S GAL4-VP16 luciferase reporter; inhibition, % at 3.98 µM; 2,300 tested, 29% active; AID 624379, 2012;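 active = mean inhibition above a cutoff equal to the average over all tested compounds plus one standard deviation, cut at about 70% in these data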;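 note: luciferase from a UAS reporter driven by GAL4-VP16 transactivation; higher means less reporter light so more repression of VP16 activity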
Hits are given with their value; i = inactive; nt = not tested or not shown.

SMILES	NR2E3 ag-1	NR2E3 ag-2	NR1D1 modulator	PG9 Ab binder	NR2E3 ag conf	VP16 counter
C=Cc1ccc(Cn2nc(-c3ccc(C)cc3)ccc2=O)cc1	i	i	i	i	87	72
COC(=O)c1c(C)oc2ccc(N(C(=O)c3ccncc3)S(=O)(=O)c3ccc(C)cc3)cc12	85	i	nt	nt	95	83
Cc1cc(Cn2nnc3ccccc32)c(O)c(C(C)(C)C)c1	80	i	i	i	i	i
CCOC(=O)c1cc(S(=O)(=O)Nc2cccc(OC)c2)cn1C	i	i	i	i	i	i
Cc1ccc(-n2ncc3c2CCCC3NC(=O)c2ocnc2C)cc1C (stereo unspecified)	101	i	i	i	90	80
CC(=O)Nc1ccc(CNc2nc(NC(C)C)nc3cc(-c4ccccc4)sc23)cc1	i	nt	i	i	nt	nt
Cc1csc(NC(=O)c2cccs2)n1	i	i	i	i	nt	nt
COc1ccccc1C(=O)N(CCC1CCCN1C)c1nc2ccccc2s1 (stereo unspecified)	i	i	i	i	i	i
Nc1cc(S(=O)(=O)Nc2ccccc2Cl)ccc1N1CCCCC1	70.1	nt	i	i	83.5	i
Cc1ccc(NC(=S)N=Nc2c(O)[nH]c3ccccc23)cc1	i	i	i	i	i	i
CCOC(=O)N1CCN(C(=O)C[C@H]2C(=O)N(CCCOC)C3=CCCCC[C@]32C(=O)OC)CC1	nt	nt	i	nt	nt	nt
CCOC(=O)c1ccccc1NC(=O)c1cn(-c2ccc(C)c(C)c2)c(=O)c2ccccc12	i	i	i	i	nt	nt
O=c1oc2ccccc2c(Nc2cccc3ccccc23)c1[N+](=O)[O-]	i	i	i	i	i	i
CN(C)c1cccc(/C=C2\CC3(OC(=O)c4ccc(F)cc4)CCCN2C3)c1 (stereo unspecified)	nt	nt	i	nt	nt	nt
Cc1ccc(S(=O)(=O)CC2CSc3nc4ccccc4n32)cc1 (stereo unspecified)	74.5	i	i	i	93.0	i
COc1ccc(OC)c(C2C=C(C34CC5CC(CC(C5)C3)C4)NC(=S)N2)c1 (stereo unspecified)	i	i	i	i	i	i
COc1ccc(C(=O)c2c(C(F)(F)F)oc3c2C(=O)c2ccccc2C3=O)cc1OC	89	i	i	i	100	i
Cc1ccc(NS(=O)(=O)c2ccc(-c3coc(C)n3)cc2)c(Br)c1	i	i	i	i	i	i
COc1ccc(/C(C)=N/NC(=S)NCCc2ccccc2)cc1	i	i	i	i	i	i
O=C1NC(=S)S/C1=C\c1cc(Cl)cc(Cl)c1O	i	nt	i	i	73	i
COc1ccc(CCNC(=O)/C=C/c2ccc3ccccc3n2)cc1OC	i	i	i	i	i	i
Cc1cccc(NC(=S)N/N=C(\c2ccccc2)C(C)C)c1	i	i	i	i	i	i
Cc1ccc(SCCNC(=S)Nc2cc(C)cc(C)c2)cc1	i	i	i	i	i	i
CCOC(=O)[C@]12CCCC=C1N(CCc1ccc(Cl)cc1)C(=O)[C@@H]2CC(=O)NCCC(C)C	nt	nt	i	nt	nt	nt
COc1ccc(/C(C)=N/NC(=S)NCc2ccco2)cc1	i	i	i	i	i	i
SMILES	NR2E3 ag-1	NR2E3 ag-2	NR1D1 modulator	PG9 Ab binder	NR2E3 ag conf	VP16 counter
CCOc1ccc(-c2nc(CSCC(=O)NCc3ccco3)c(C)o2)cc1	100.0	i	i	i	93.1	94.5
OC(c1ccccc1)(c1ccccc1)C1CCN(CCCNc2cccc(Br)c2)CC1	nt	nt	i	nt	nt	nt
COc1ccc(/C=C2\NC(=O)C(C=NCc3ccccc3)=C2O)cc1	i	i	i	i	nt	nt
CCOc1ccc(-c2nc(CSCC(=O)NC3CC3)c(C)o2)cc1	109.1	i	nt	nt	94.7	94.5
O=C(Sc1cccc2cccnc12)c1ccccc1Br	100	i	i	i	i	i
Nc1nc2ccc(Cl)cc2cc1C(=O)NCc1ccccc1Br	nt	nt	i	nt	nt	nt
CC(Oc1ccc(Br)cc1)c1nc2c3ccccc3nc(=S)n2[nH]1 (stereo unspecified)	83	i	i	i	89	i
C=CCN(C)CC#CCCCCl	nt	nt	i	nt	nt	nt
Cc1sc2ncnc(NCC(O)c3ccc([N+](=O)[O-])cc3)c2c1C (stereo unspecified)	105.0	i	i	i	94.6	76.4
O=C(NCCN1CCC(Cc2ccccc2)CC1)C1CCCN(S(=O)(=O)c2cccs2)C1 (stereo unspecified)	nt	nt	i	nt	nt	nt
O=c1oc2ccccc2c(Nc2ccccc2O)c1[N+](=O)[O-]	i	i	i	i	nt	nt
O=C(Nc1ccc(Cl)c(Cl)c1)C1CCN(c2ncccn2)CC1	nt	nt	i	nt	nt	nt
COCc1cc(C)nc(SCC(=O)Nc2cccc(C)c2C)c1C#N	i	i	i	i	nt	nt
COc1cc(O)c(C(CC(=O)N2CCCC(C)C2)c2ccccc2)c(OC)c1 (stereo unspecified)	nt	nt	i	nt	nt	nt
Nc1cc(S(=O)(=O)N2CCCCC2)ccc1N1CCOCC1	i	i	i	i	nt	nt
CC(=O)N1CCN(C(=O)c2ccc(Cl)c(S(=O)(=O)N3CC(C)OC(C)C3)c2)CC1 (stereo unspecified)	i	nt	i	i	i	i
O=C(N1CCCC1)n1ncc(-c2ccc(-c3ccccc3)cc2)n1	nt	nt	i	nt	nt	nt
CC(C)(C)c1cccc(Cn2nnc3ccccc32)c1O	i	i	i	i	i	i
Cc1ccc(S(=O)(=O)c2c(N)n(CCCO)c3nc4ccccc4nc23)cc1	i	i	i	i	nt	nt
CCOC(=O)N1CCC(NC(=O)CSCc2nc(-c3ccc(OCC)cc3)oc2C)CC1	i	i	i	i	i	i
COc1ccc(NS(=O)(=O)c2ccc(-c3coc(C)n3)cc2)cc1	i	i	i	i	nt	nt
O=C(CSc1nnc(Cn2nnc3ccccc32)o1)N(Cc1ccc(F)cc1)c1ccccc1	78.6	i	i	i	88.4	73.7
COC(=O)CCC(=O)Nc1sc(C)c(C)c1C(N)=O	i	i	i	i	nt	nt
COc1ccc(NS(=O)(=O)c2ccc(N3CCCCC3)c(N)c2)cc1	92.0	i	i	i	95.1	85.6
Cc1[nH]c(=O)nc(SCc2cccc(Cl)c2)c1C#N	i	i	i	i	nt	nt

Screening results (PubChem)
